Reference: ChEMBL document CHEMBL1944627, “[¹⁸F]GE-180: a novel fluorine-18 labelled PET tracer for imaging Translocator protein 18 kDa (TSPO)” (Bioorg Med Chem Lett, 2012)

Key:
Translocator protein = Translocator protein (Rattus norvegicus, UniProt P16257); experiment: Displacement of [3H]PK11195 from TSPO receptor in Wistar rat heart homogenate after 15 mins; type: tissue-based
[1] = Lipophilicity, log D of the compound at pH 7.4; type: physicochemical; conditions: buffer
Brain = experiment: Biodistribution in Sprague-Dawley rat whole brain at 1 to 3 MBq, iv after 2 mins by gamma counting; type: ADME, organism-based; conditions: in vivo
In short: (§1)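 Tracer formulated in Dulbecco's PBS and given iv, about 1–3 MBq at 10 MBq/mL, under 4% isoflurane, to naive rats (n = 3). Animals were killed at set times after injection. Brain was dissected into regions including striatum and olfactory bulbs, and activity was counted by gamma counter. Values are % id/g, and regional ratios were taken between times or regions.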

Rattus norvegicus = experiment: Biodistribution in Sprague-Dawley rat olfactory bulbs at 1 to 3 MBq, iv after 30 mins by gamma counting; type: ADME, organism-based, Olfactory bulb; conditions: in vivo, 0.5 h; in short: as §1
[2] = Metabolic stability in Sprague-Dawley rat brain assessed as compound remaining at 1 to 3 MBq, iv after 60 mins by HPLC analysis; type: ADME, organism-based; conditions: read-out: Stability
In short: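 Radiotracer was injected iv into rats. Brain and plasma were sampled at 10, 30 and 60 min post injection to follow metabolic fate. Brain radioactivity at 60 min is expressed as % parent tracer remaining.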

[3] = Ratio of drug uptake in olfactory bulb to striatum in Sprague-Dawley rat at 1 to 3 MBq, iv after 30 mins by gamma counting; conditions: in vivo, 0.5 h
[4] = Ratio of drug uptake in striatum in Sprague-Dawley rat at 1 to 3 MBq, iv after 2 mins to drug uptake in striatum in Sprague-Dawley rat at 1 to 3 MBq, iv after 30 mins; conditions: in vivo

Translocator protein, sequence (P16257 whole entry, looked up): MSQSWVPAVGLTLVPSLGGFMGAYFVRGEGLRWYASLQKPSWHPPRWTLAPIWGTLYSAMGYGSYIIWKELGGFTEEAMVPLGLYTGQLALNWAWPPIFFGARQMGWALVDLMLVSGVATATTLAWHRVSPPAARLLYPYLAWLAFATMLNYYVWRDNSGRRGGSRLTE

| SMILES | Ki (Translocator protein) [nM] | logD [1] | Drug uptake (Brain) [% ID/g] | Drug uptake (Rattus norvegicus) [% ID/g] | remaining at 1 h [2] [%] | Ratio [3] | Ratio [4] |
| --- | --- | --- | --- | --- | --- | --- | --- |
| CC(C)N(C)C(=O)C1CCCc2c1c1cc(F)ccc1n2CCF (racemic) | 8.23 | 2.72 |  |  |  |  |  |
| O=C(C1CCCc2c1c1ccccc1n2CC[18F])N1CCCCC1 (stereo not drawn) |  |  | 0.51 | 0.25 | 83 |  |  |
| CCN(CC)C(=O)[C@@H]1CCCc2c1c1c(OC)cccc1n2CC[18F] |  |  | 0.53 | 0.23 |  |  |  |
| CCN(CC)C(=O)[C@H]1CCCc2c1c1c(OC)cccc1n2CC[18F] |  |  | 0.53 | 0.45 | 94 |  |  |
| CCN(CC)C(=O)C1CCCc2c1c1ccc(OC)cc1n2CCF (racemic) | 5.5 | 2.41 |  |  |  |  |  |
| CCN(CC)C(=O)C1CCCc2c1c1cc(OC)c(F)cc1n2CC[18F] (stereo not drawn) |  |  | 0.29 | 0.21 |  | 3.5 | 4.17 |
| CCCN(C)C(=O)C1CCCc2c1c1ccccc1n2CCF (racemic) | 2.2 | 1.99 |  |  |  |  |  |
| CC(C)N(C(=O)C1CCCc2c1c1ccccc1n2CC[18F])C(C)C (stereo not drawn) |  |  | 0.48 | 0.25 | 43 | 2.78 | 5.11 |
| CCC(C)N([11CH3])C(=O)c1cc2ccccc2c(-c2ccccc2Cl)n1 (stereo not drawn) |  |  | 0.28 | 0.21 | 100 |  |  |
| CCN(CC)C(=O)C1CCCc2c1c1c(OC)cc(OC)cc1n2CCF (racemic) | 4.34 | 1.95 |  |  |  |  |  |
| CCCN(CCC)C(=O)C1CCCc2c1c1ccccc1n2CC[18F] (stereo not drawn) |  |  | 0.49 | 0.4 |  | 2.2 | 2.39 |
| CCN(CC)C(=O)C1CCCc2c1c1cc(F)c(OC)cc1n2CC[18F] (stereo not drawn) |  |  | 0.33 | 0.25 |  | 2.78 | 3 |
| CCN(CC)C(=O)C1CCCc2c1c1ccc(F)cc1n2CCF (racemic) | 1.05 |  |  |  |  |  |  |
| CN(Cc1ccccc1)C(=O)C1CCCc2c1c1ccccc1n2CCF (racemic) | 1.3 | 2.42 |  |  |  |  |  |
| CCN(CC)C(=O)C1CCCc2c1c1cc(O)ccc1n2CCF (racemic) | 135 | 1.7 |  |  |  |  |  |
| O=C(C1CCCc2c1c1ccccc1n2CCF)N1CCCCCC1 (racemic) | 4.4 | 2.35 |  |  |  |  |  |
| CCN(CC)C(=O)C1CCCc2c1c1cc(F)ccc1n2CCF (racemic) | 3.8 | 2.37 |  |  |  |  |  |
| CC(C)N(C)C(=O)C1CCCc2c1c1ccccc1n2CCF (racemic) | 4 | 2.2 |  |  |  |  |  |
| CCCCCCN(CCCCCC)C(=O)C1CCCc2c1c1ccccc1n2CC[18F] (stereo not drawn) |  |  | 0.06 | 0.1 |  | 1.11 | 0.44 |
| CN(Cc1ccccc1)C(=O)C1CCCc2c1c1cc(F)ccc1n2CCF (racemic) | 1.45 | 3.1 |  |  |  |  |  |
| CCCN(CC)C(=O)C1CCCc2c1c1ccccc1n2CC[18F] (stereo not drawn) |  |  | 0.45 | 0.46 |  | 2.09 | 1.77 |
| O=C(C1CCCc2c1c1ccccc1n2CC[18F])N1CCCCCC1 (stereo not drawn) |  |  | 0.45 | 0.33 | 79 | 4.13 | 5.38 |
| CCN(CC)C(=O)C1CCCc2c1c1ccc(F)cc1n2CC[18F] (stereo not drawn) |  |  | 0.52 | 0.48 |  | 1.92 | 1.8 |
| CCN(CC)C(=O)C1CCCc2c1c1cc(OC)ccc1n2CCF (racemic) | 1.9 | 2.71 |  |  |  |  |  |
| O=C(NCc1ccccc1)C1CCCc2c1c1ccccc1n2CCF (racemic) | 28.6 | 2.47 |  |  |  |  |  |

| SMILES | Ki (Translocator protein) [nM] | logD [1] | Drug uptake (Brain) [% ID/g] | Drug uptake (Rattus norvegicus) [% ID/g] | remaining at 1 h [2] [%] | Ratio [3] | Ratio [4] |
| --- | --- | --- | --- | --- | --- | --- | --- |
| CCCN(CCC)C(=O)C1CCCc2c1c1ccccc1n2CCF (racemic) | 0.7 | 2.98 |  |  |  |  |  |
| CC(C)N(C)C(=O)C1CCCc2c1c1ccccc1n2CC[18F] (stereo not drawn) |  |  | 0.53 | 0.35 | 74 | 3.18 | 4.54 |
| CCN(CC)C(=O)C1CCCc2c1c1c(F)cccc1n2CC[18F] (stereo not drawn) |  |  | 0.5 | 0.51 | 93 |  |  |
| O=C(C1CCCc2c1c1ccccc1n2CC[18F])N1CCCC1 (stereo not drawn) |  |  | 0.34 | 0.12 |  |  |  |
| COc1ccc(OC)c(CN(C(=O)CF)c2ccccc2Oc2ccccc2)c1 |  |  |  |  | 91 |  |  |
| CCN(CC)C(=O)C1CCCc2c1c1c(OC)cccc1n2CC[18F] (racemic) |  |  | 0.52 | 0.36 | 90 |  |  |
| CCN(CC)C(=O)C1CCCc2c1c1ccc(OC)cc1n2CC[18F] (stereo not drawn) |  |  | 0.36 | 0.39 |  | 4.33 | 4 |
| O=C(C1CCCc2c1c1ccccc1n2CCF)N1CCCCC1 (racemic) | 18.3 | 2.53 |  |  |  |  |  |
| CCCN(CC)C(=O)C1CCCc2c1c1ccccc1n2CCF (racemic) | 0.38 |  |  |  |  |  |  |
| O=C(C1CCCc2c1c1ccccc1n2CCF)N1CCCC1 (racemic) | 503 | 2.18 |  |  |  |  |  |
| CCN(CC)C(=O)C1CCCc2c1c1c(OC)cccc1n2CCF (racemic) | 2.4 | 2.95 |  |  |  |  |  |
| CCCN(C)C(=O)C1CCCc2c1c1ccccc1n2CC[18F] (stereo not drawn) |  |  | 0.39 | 0.25 |  | 2.5 | 3.5 |
| CN(Cc1ccccc1)C(=O)C1CCCc2c1c1ccccc1n2CC[18F] (stereo not drawn) |  |  | 0.55 | 0.34 | 81 | 3.4 | 4.7 |
| CCN(CC)C(=O)C1CCCc2c1c1cc(F)ccc1n2CC[18F] (stereo not drawn) |  |  | 0.56 | 0.41 | 84 |  |  |
| CCN(CC)C(=O)C1CCCc2c1c1ccccc1n2CCF (racemic) | 5.4 | 2.78 |  |  |  |  |  |
| CC(C)N(C(=O)C1CCCc2c1c1ccccc1n2CCF)C(C)C (racemic) | 1.7 | 2.28 |  |  |  |  |  |
| O=C(C1CCCc2c1c1ccccc1n2CCF)N1CCOCC1 (racemic) | 607 | 1.53 |  |  |  |  |  |
| CCN(Cc1ccccc1)C(=O)C1CCCc2c1c1ccccc1n2CCF (racemic) | 0.73 | 2.84 |  |  |  |  |  |
| COc1ccc(OC)c(CN(C(=O)C[18F])c2ccccc2Oc2ccccc2)c1 |  |  | 0.74 | 0.49 |  |  |  |
| CCN(CC)C(=O)C1CCCc2c1c1cc(F)c(OC)cc1n2CCF (racemic) | 3.1 | 2.08 |  |  |  |  |  |
| CCOc1ccc2c(c1)c1c(n2CCF)CCCC1C(=O)N(CC)CC (racemic) | 3.1 | 2.56 |  |  |  |  |  |
| CN(C)C(=O)C1CCCc2c1c1ccccc1n2CCF (racemic) | 502 | 1.7 |  |  |  |  |  |
| CCCCCCN(CCCCCC)C(=O)C1CCCc2c1c1ccccc1n2CCF (racemic) | 0.7 | 2.13 |  |  |  |  |  |
| CCOc1ccc2c(c1)c1c(n2CC[18F])CCCC1C(=O)N(CC)CC (stereo not drawn) |  |  | 0.33 | 0.25 |  | 2.5 | 3 |
| CCN(CC)C(=O)C1CCCc2c1c1cc(OC)c(F)cc1n2CCF (racemic) | 1.5 | 2.38 |  |  |  |  |  |
